# Measurements taken from ChEMBL document CHEMBL1131066, “2-Substituted aminopyrido[2,3-d]pyrimidin-7(8H)-ones. structure-activity relationships against selected tyrosine kinases and in vitro and in vivo anticancer activity” (J Med Chem, 1998).
# “And” between values parts separate entries of the source, which are not always exact repeats. Equal entries are not always repeated.
# Key:
# C6 [1] = test: Weight change of C6 glioma tumor cells in mice at 100 mg/kg peroral dose, days 1-15 administration; assay type: functional, organism-based; parameters: dose 100 mg/kg; settings: Mus musculus
# In short: (§1)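 Tumor-bearing nude mice (NCr nu/nu, 18–22 g, 6–8 per group) were implanted in the right axilla with tumor fragments on day 0 and dosed by average cage weight. Vehicle was 50 mM sodium lactate pH 4.0, or 0.5% methyl cellulose suspension; cisplatin was given in saline. Host body weight change is given as the maximum treatment-related weight loss.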
# C6 [2] = test: C6 glioma cell growth in soft agar with discontinued treatment; assay type: functional, cell-based; settings: Rattus norvegicus
# In short: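 C6 rat glioma cells (F10 Ham's, 15% horse serum, 2.5% fetal calf serum) exposed to a range of concentrations for 3 days, washed free of inhibitor, plated in drug-free soft agar. Colonies stained and counted after two weeks. IC50; mean of two experiments, each in duplicate.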
# C6 [3] = test: C6 glioma cell growth in soft agar with continuous treatment; assay type: functional, cell-based; settings: Rattus norvegicus
# In short: (§2)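 C6 rat glioma cells (F10 Ham's with 15% horse serum, 2.5% fetal calf serum) exposed 3 days to a concentration series, then plated in soft agar with compound still present at the same concentration; colonies stained and counted after two weeks. IC50; mean of two experiments, each in duplicate.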
# C6 [4] = test: (§3) Inhibition of C6 cell proliferation in sulforhodamine B assay; assay type: functional, cell-based; settings: Rattus norvegicus
# In short: (§4)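 C6 rat glioma cells (F10 Ham's, 15% horse serum, 2.5% fetal calf serum) seeded and allowed 24 h to attach, then given serial 2-fold compound dilutions; 4 d at 37 °C, 5% CO2; growth read by sulforhodamine B staining. IC50; mean of two experiments, each in triplicate.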
# C6 [5] = test: C6 cell growth in soft agar with discontinued treatment; assay type: functional, cell-based, Rattus norvegicus; settings: Rattus norvegicus, C6
# In short: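 C6 rat glioma cells given 3-day exposure to a concentration series, then washed free of inhibitor and plated in drug-free soft agar; colonies stained and counted after two weeks. IC50; mean of two experiments, each in duplicate.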
# C6 [6] = test: C6 cell growth in soft agar with continuous treatment; assay type: functional, cell-based, Rattus norvegicus; settings: Rattus norvegicus, C6; in short: as §2
# C6 [7] = test: as §3; assay type: functional, cell-based, Rattus norvegicus; settings: Rattus norvegicus, C6; in short: as §4
# [8] = biological target: T1, Platelet-derived growth factor receptor (PDGFr) (Rattus norvegicus, UniProt P20786+Q05030); test: Inhibition of PDGF-induced autophosphorylation of PDGF-R in C6 cells
# C6 [9] = test: Difference in days for treated (T) and control (C) C6 glioma cell tumors to reach 750 mg in mice at 100 mg/kg peroral dose, days 1-15 administration; assay type: functional, Mus musculus; settings: route oral
# In short: (§5)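 Nude mice (NCr nu/nu), 18–22 g, 6–8 per group, randomized and implanted with serially passaged tumor fragments in the right axilla on day 0. Dosed by average cage weight. Vehicle was 50 mM sodium lactate buffer, pH 4.0, or a 0.5% methyl cellulose suspension for one compound. Cisplatin was given in saline. T − C is the difference in days for treated and control tumors to reach 750 mg.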
# COLO 205 [10] = test: Difference in days for treated (T) and control (C) COLO 205 cell tumors to reach 750 mg in mice at 200 mg/kg ip dose, days 14-28 administration; assay type: functional, Mus musculus; settings: route intraperitoneal; in short: as §5
# COLO 205 [11] = test: Weight change of COLO 205 cell tumors in mice at 200 mg/kg ip dose, days 14-28 administration; assay type: functional, Mus musculus; settings: route intraperitoneal; in short: as §1
# [12] = biological target: Epidermal growth factor receptor (Homo sapiens, UniProt P00533); test: Inhibitory concentration was evaluated against epidermal growth factor receptor (EGFr) tyrosine kinase
# Sequence of Epidermal growth factor receptor (P00533 whole entry): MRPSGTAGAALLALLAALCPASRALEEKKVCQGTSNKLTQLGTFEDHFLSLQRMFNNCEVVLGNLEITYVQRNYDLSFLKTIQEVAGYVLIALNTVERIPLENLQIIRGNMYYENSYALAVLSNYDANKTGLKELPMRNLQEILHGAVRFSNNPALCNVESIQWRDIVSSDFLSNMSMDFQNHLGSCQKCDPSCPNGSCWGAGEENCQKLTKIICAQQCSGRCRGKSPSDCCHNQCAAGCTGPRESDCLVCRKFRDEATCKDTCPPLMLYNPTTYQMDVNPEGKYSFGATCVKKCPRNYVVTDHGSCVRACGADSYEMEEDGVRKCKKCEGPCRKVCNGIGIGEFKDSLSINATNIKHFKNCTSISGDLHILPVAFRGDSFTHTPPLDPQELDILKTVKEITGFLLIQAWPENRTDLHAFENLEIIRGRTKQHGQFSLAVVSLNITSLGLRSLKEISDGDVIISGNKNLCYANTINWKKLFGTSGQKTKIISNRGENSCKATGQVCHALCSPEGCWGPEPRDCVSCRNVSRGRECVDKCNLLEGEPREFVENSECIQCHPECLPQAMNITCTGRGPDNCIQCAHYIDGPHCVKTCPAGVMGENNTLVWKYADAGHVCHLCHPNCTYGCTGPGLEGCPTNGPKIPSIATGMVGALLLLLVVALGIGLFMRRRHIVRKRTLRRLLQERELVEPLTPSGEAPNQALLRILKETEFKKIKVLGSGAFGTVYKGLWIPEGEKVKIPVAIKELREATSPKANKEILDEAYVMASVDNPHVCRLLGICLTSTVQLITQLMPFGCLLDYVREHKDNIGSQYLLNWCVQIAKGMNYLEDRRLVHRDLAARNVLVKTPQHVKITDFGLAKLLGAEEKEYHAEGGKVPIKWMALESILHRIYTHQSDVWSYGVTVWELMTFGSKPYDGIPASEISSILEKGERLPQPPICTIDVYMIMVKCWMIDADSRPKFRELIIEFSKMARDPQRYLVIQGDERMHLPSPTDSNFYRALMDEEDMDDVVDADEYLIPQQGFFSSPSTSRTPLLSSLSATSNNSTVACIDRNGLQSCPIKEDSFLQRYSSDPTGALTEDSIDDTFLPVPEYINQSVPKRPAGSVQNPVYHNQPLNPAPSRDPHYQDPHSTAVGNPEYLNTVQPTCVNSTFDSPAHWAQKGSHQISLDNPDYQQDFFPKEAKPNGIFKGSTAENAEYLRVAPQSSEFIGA
# SK-OV-3 [13] = test: Weight change of SK-OV-3 cell tumors in mice at 200 mg/kg peroral dose, days 20-34 administration; assay type: functional; settings: route intraperitoneal, in the assay text read “intraperitoneal” for “peroral”
# HT-29 [14] = test: Difference in days for treated (T) and control (C) HT-29 cell tumors to reach 750 mg in mice at 200 mg/kg ip dose, days 15-29 administration; assay type: functional, Mus musculus; settings: route intraperitoneal; in short: as §5
# HT-29 [15] = test: Net reduction in tumor burden between first and last treatments of HT-29 cell tumors in mice at 200 mg/kg ip dose, days 15-29 administration; assay type: functional, Mus musculus; settings: route intraperitoneal
# In short: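 NCr nu/nu nude mice (18–22 g, 6–8 per group, randomized) had tumor fragments, kept by serial passage in nude mice, implanted in the right axilla on day 0. Mice were dosed by average cage weight on the listed days, over a range from toxic to ineffective doses. Vehicle was 50 mM sodium lactate pH 4.0 or 0.5% methyl cellulose suspension. Net log cell kill was taken between first and last treatments.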
# HT-29 [16] = test: Weight change of HT-29 cell tumors in mice at 200 mg/kg ip dose, days 15-29 administration; assay type: functional, Mus musculus; settings: route intraperitoneal; in short: as §1
# SK-OV-3 [17] = test: Difference in days for treated (T) and control (C) SKOV-3 cell tumors to reach 750 mg in mice at 200 mg/kg ip dose, days 20-34 administration; assay type: functional; settings: route intraperitoneal; in short: as §5
# NIH3T3 = test: Inhibition of NIH3T3 proliferation by sulforhodamine B assay; assay type: functional, cell-based, Mus musculus; settings: nih3t3
# [18] = biological target: T2, Platelet-derived growth factor receptor beta (Mus musculus, UniProt P05622); test: Inhibitory concentration was evaluated against Platelet-derived growth factor receptor beta (PDGFr) tyrosine kinase
# T2 sequence (P05622 whole entry): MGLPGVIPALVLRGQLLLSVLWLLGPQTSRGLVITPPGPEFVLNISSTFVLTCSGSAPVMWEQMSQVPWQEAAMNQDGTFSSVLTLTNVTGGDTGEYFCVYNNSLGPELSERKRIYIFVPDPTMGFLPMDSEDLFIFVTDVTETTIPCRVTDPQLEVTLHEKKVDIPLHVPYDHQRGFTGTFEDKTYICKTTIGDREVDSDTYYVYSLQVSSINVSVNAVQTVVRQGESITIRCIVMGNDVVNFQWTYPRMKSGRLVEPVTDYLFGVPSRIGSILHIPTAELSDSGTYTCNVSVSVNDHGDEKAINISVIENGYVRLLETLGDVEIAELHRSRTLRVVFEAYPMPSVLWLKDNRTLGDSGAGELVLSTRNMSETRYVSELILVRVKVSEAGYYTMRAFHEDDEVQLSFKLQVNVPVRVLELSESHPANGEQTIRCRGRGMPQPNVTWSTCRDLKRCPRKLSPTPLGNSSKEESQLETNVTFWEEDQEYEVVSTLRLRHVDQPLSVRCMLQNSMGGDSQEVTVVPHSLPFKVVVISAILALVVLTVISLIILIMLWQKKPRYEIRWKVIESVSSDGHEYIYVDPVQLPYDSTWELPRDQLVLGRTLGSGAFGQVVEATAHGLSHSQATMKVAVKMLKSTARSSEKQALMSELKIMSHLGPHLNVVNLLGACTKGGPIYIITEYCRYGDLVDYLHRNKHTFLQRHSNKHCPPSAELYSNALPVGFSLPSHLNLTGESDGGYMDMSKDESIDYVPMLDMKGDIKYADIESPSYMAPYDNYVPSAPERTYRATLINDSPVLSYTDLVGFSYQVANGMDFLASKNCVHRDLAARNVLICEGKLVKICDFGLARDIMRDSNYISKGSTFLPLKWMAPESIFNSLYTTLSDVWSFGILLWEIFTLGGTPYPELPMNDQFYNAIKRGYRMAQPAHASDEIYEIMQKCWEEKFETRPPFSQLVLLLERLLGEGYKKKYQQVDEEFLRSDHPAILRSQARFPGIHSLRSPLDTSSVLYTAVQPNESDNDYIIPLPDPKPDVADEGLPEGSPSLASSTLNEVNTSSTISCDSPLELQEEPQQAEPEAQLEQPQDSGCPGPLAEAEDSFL
# [19] = biological target: T2, Platelet-derived growth factor receptor beta; test: Inhibition of Platelet-derived growth factor receptor (PDGFr)
# In short: (§6)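 Recombinant kinases (PDGFr-β, FGFr-1, c-Src), enzyme inhibition IC50. Mean of at least two separate determinations, each done in triplicate; replicate values typically varied under 30%.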
# [20] = biological target: T1, Platelet-derived growth factor receptor (PDGFr); test: Inhibition of Platelet-derived growth factor receptor autophosphorylation in C6 cells; assay type: functional, cell-based
# In short: (§7)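 Serum-starved 24 h (C6 rat glioma; PDGF-B-transfected NIH3T3), incubated 2 h with a range of concentrations, then stimulated 5 min with 25 ng/mL PDGF-BB. Lysates or immunoprecipitates Western blotted with antiphosphotyrosine antibody, ECL detection. IC50.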
# [21] = biological target: T3, Platelet-derived growth factor receptor (Mus musculus, UniProt P05622+P26618); test: (§8) Inhibition of Platelet-derived growth factor receptor autophosphorylation in NIH3T3 cells; assay type: functional, cell-based; in short: as §7
# [22] = biological target: T3, Platelet-derived growth factor receptor; test: as §8; assay type: functional, cell-based; in short: as §7; remark: listed apart in the source
# [23] = biological target: Proto-oncogene tyrosine-protein kinase Src (Homo sapiens, UniProt P12931); test: Inhibition of c-Src tyrosine kinase; in short: as §6
# Sequence of Proto-oncogene tyrosine-protein kinase Src (Homo sapiens, UniProt P12931) (P12931 2-536 limits assumed): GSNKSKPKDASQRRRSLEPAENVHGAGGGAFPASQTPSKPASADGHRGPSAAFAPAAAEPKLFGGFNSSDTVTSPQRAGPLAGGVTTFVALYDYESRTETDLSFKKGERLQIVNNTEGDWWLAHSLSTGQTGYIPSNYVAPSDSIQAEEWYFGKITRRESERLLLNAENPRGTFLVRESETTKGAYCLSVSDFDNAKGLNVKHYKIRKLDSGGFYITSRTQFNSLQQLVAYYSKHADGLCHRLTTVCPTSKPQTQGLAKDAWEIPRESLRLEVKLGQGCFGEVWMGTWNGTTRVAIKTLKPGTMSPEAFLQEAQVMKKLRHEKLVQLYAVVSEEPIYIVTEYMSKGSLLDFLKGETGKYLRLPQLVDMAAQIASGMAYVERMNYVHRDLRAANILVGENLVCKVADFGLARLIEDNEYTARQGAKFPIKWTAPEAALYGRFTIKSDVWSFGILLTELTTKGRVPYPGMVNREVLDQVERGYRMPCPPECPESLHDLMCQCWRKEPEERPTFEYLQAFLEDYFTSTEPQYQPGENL
# Mus musculus [24] = test: Difference in days for treated (T) and control (C) PDGF-transfected mouse fibroblast tumors to reach 750 mg in mice at 100 mg/kg peroral dose, days 1-15 administration; assay type: functional; settings: route intraperitoneal, in the assay text read “intraperitoneal” for “peroral”; in short: as §5
# [25] = biological target: Proto-oncogene tyrosine-protein kinase Src (Gallus gallus, UniProt P00523); test: Inhibition of avian c-Src tyrosine kinase
# Mus musculus [26] = test: Net reduction in tumor burden between the first and last treatments of PDGF-transfected fibroblast cells in mice at 100 mg/kg intraperitoneal dose, days 1-15 administration
smiles,measurement,setting,value
Cn1c(=O)c(-c2c(Cl)cccc2Cl)cc2cnc(Nc3ccccc3)nc21,Weight change,C6 [1],Weight gain
same,IC50,C6 [2],2900 nM
same,IC50,C6 [3],1100 nM
same,IC50,C6 [4],1800 nM
same,IC50,C6 [5],2900 nM
same,IC50,C6 [6],1100 nM
same,IC50,C6 [7],1800 nM
same,IC50,[8],38 nM
same,T-C,C6 [9],-1.1 days
same,T-C,COLO 205 [10],-3.2 days
same,Weight change,COLO 205 [11],-2 g
same,IC50,[12],260 nM
same,Weight change,SK-OV-3 [13],-2 g
same,T-C,HT-29 [14],1.1 days
same,Net cell kill,HT-29 [15],-0.5 log10
same,Weight change,HT-29 [16],-2 g
same,T-C,SK-OV-3 [17],-0.4 days
same,IC50,NIH3T3,105 nM and 410 nM
same,IC50,[18],400 nM
same,IC50,[19],400 nM
same,IC50,[20],38 nM
same,IC50,[21],20 nM
same,IC50,[22],20 nM
same,IC50,[23],17 nM
same,T-C,Mus musculus [24],1.7 days
same,IC50,[25],20 nM
same,Net cell kill,Mus musculus [26],-2.1 log10
